Data set [1] in a line: (§1) IC50 of oxic to that of IC50 of hypoxic was determined in V79 cells; hypoxia selective cytotoxicity. The class given is functional, Cricetulus griseus. Summed up:
(§2)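 V79-171b Chinese hamster cells in RPMI 1640 with 10% fetal calf serum, plated and incubated ca. 18 h at 37 °C, then exposed to a range of compound concentrations for 1 h at 37 °C under oxic or hypoxic conditions. Cells rinsed, colonies grown; ratio taken as IC50(oxic)/IC50(hypoxic). Means of replicate experiments agreeing within ±20%.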

Data set [2] can be described thus: Plating efficiency of drug treated irradiated tumors relative to irradiated only group. The class given is ADME. Summed up:
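Mice bearing KHT fibrosarcoma (200–500 mg, hypoxic fraction ca. 20%) given vehicle or compound ip 30–120 min before 15 Gy X-rays. Tumours were excised 18 h later, dissociated to single cells and plated in soft agar. Colonies were stained and counted after 12–16 days. Plating efficiency is relative to the irradiated-only group.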

A short description of data set [3]: Sensitizer enhancement ratio(SER) determined at the maximum nontoxic dose by measuring the number of cells killed at a conc 3 mM (in vitro). The class given is functional, Cricetulus griseus. Summed up:
(§3)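 V79-171b cells in RPMI 1640 with 10% FCS, held at maximum nontoxic drug level. Made hypoxic by 95% N2/5% CO2 purge for 1 h, then X-irradiated at room temperature (320 kV, ca. 1.5 Gy/min). Drug medium replaced and colonies (≥50 cells) scored at 6-7 days, 37 °C. SER = ratio of doses giving 25% survival on hypoxic curves without vs with drug.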

A short description of data set [4]: Partition coefficient measured between octanol and 0.05 M NH4PO4 (pH 7.4) using shake-flask method. It counts as physicochemical. As to conditions: octanol/0.05 M NH4PO4 buffer.
The species entered for another data set is Cricetulus griseus. The data set can be described thus: The efficiency of radiosensitization is the concentration required to give an SER of 1.6 (in vitro). The class given is functional. The method in brief:
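Chinese hamster V79-171b monolayers in RPMI 1640 with 10% FCS, plated ~18 h at 37 °C. Made hypoxic with 95% N2/5% CO2 for 1 h, then given X-rays (320 kV, ~1.5 Gy/min) at room temperature. Drug removed after irradiation; colonies of ≥50 cells scored after 6-7 days. SER is the dose ratio for 25% survival on hypoxic curves ±compound; C1.6 read from SER-versus-concentration plot.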

In another data set the test system is Mus musculus. The data set can be described thus: In vivo radiosensitizing activity measured as maximum tolerated dose in mice. It counts as functional.
The nature of data set [5]: Sensitizer enhancement ratio(SER) determined at the maximum nontoxic dose by measuring the number of cells killed at a conc 1.5 mM (in vitro). The class given is functional, Cricetulus griseus. Summed up: as §3
A short description of data set [6]: Sensitizer enhancement ratio(SER) determined at the maximum nontoxic dose by measuring the number of cells killed at a conc […] (in vitro). It counts as functional, Cricetulus griseus. Summed up:
as §3

A short description of data set [7]: Sensitizer enhancement ratio(SER) determined at the maximum nontoxic dose by measuring the number of cells killed at a conc 2 mM (in vitro). The class given is functional, Cricetulus griseus.
Data set [8] in a line: Sensitizer enhancement ratio(SER) determined at the maximum nontoxic dose by measuring the number of cells killed at a conc 0.75 mM (in vitro). It counts as functional, Cricetulus griseus.
The nature of data set [9]: Sensitizer enhancement ratio(SER) determined at the maximum nontoxic dose by measuring the number of cells killed at a conc 3.0 mM (in vitro).
Data set [10] is described as follows: Sensitizer enhancement ratio(SER) determined at the maximum nontoxic dose by measuring the number of cells killed at a conc 10 mM (in vitro). It counts as functional, Cricetulus griseus.
The nature of data set [11]: Sensitizer enhancement ratio(SER) determined at the maximum nontoxic dose by measuring the number of cells killed at a conc 0.38 mM (in vitro). It counts as functional, Cricetulus griseus. The method in brief:
as §3

A further data set relates to V79. The data set is described as §1. It counts as functional. The settings on record: Cricetulus griseus. Summed up: as §2
Data set [12] is described as follows: Sensitizer enhancement ratio(SER) determined at the maximum nontoxic dose by measuring the number of cells killed at a conc 1.9 (in vitro). The class given is functional, Cricetulus griseus. The method in brief: as §3

`O=[N+]([O-])c1nccn1CC(O)CN1C2CCCCCCC21` (stereo unspecified): the “Hypoxic selectivity ratio (IC50 oxic / IC50 hypoxic)” value in data set [1] amounted to 1.2. Moreover, in data set [2], the Fold reduction is listed as 2.6. The SER in data set [3] was 2.1. Moreover, the logD in data set [4] was 1.84. In addition, the C1.6 in the data set listed under Cricetulus griseus was determined as 0.75 mM. Moreover, the MTD with Mus musculus was 500 mg/kg.
For `O=[N+]([O-])c1nccn1CC(O)CNC1CCC[C@H]1Br` (stereo partly specified), in data set [5], the SER is 2.3. The “Hypoxic selectivity ratio (IC50 oxic / IC50 hypoxic)” value in [1] is on record as 2.5. The Fold reduction in [2] is listed as 4.3. In [4], this compound yielded a logD of 0.43. Moreover, the C1.6 in the data set filed under Cricetulus griseus came out at 0.75 mM. Further, the MTD with Mus musculus came to 1000 mg/kg.
Turning to `O=[N+]([O-])c1nccn1CC(O)CN1CC1` (stereo unspecified), the “Hypoxic selectivity ratio (IC50 oxic / IC50 hypoxic)” value in data set [1] is 50. In data set [2], this compound returned a Fold reduction of 6.7. The same compound displayed a logD in [4] of 0.33. The C1.6 in the data set filed under Cricetulus griseus was determined as 0.33 mM. In addition, in data set [6], the SER is reported as 1.9. The MTD with Mus musculus came out at 100 mg/kg.
Consider `O=[N+]([O-])c1nccn1CC(O)CNC1C2CCC(C2)[C@@H]1Br` (stereo partly specified), for which the “Hypoxic selectivity ratio (IC50 oxic / IC50 hypoxic)” value in data set [1] is given as 1.3. Also, the SER in [3] is 2.1. This compound gave a logD in [4] of 1.36. Moreover, the C1.6 in the data set filed under Cricetulus griseus came out at 0.35 mM.
For the compound `O=[N+]([O-])c1nccn1CC(O)CN1CCC1` (stereo unspecified), in data set [1], the “Hypoxic selectivity ratio (IC50 oxic / IC50 hypoxic)” value turned out to be 1. The compound also yielded a logD in data set [4] of -1.51. Moreover, the SER in data set [7] is 2.
As to `O=[N+]([O-])c1nccn1CC(O)CN1C2CCCCCC21` (stereo unspecified), the “Hypoxic selectivity ratio (IC50 oxic / IC50 hypoxic)” value in data set [1] was 1.4. The SER in data set [3] stood at 1.7. This compound also registered a logD in data set [4] of 1.44. For the same compound, the C1.6 in the data set listed under Cricetulus griseus stood at 1 mM.
With `O=[N+]([O-])c1nccn1CC(O)CNC1CCCC[C@@H]1Br` (stereo partly specified), the “Hypoxic selectivity ratio (IC50 oxic / IC50 hypoxic)” value in data set [1] worked out at 2.5. For the same compound, in [2], the Fold reduction came out at 4.5. For the same compound, the SER in [8] is on record as 2.4. The logD in data set [4] was found to be 1.21. Moreover, in the data set listed under Cricetulus griseus, the C1.6 is 0.35 mM. The MTD with Mus musculus was 700 mg/kg.
For the compound `O=[N+]([O-])c1nccn1CC(O)CN1C2CCCC21` (stereo unspecified), the “Hypoxic selectivity ratio (IC50 oxic / IC50 hypoxic)” value in [1] is on record as 2. For the same compound, the Fold reduction in [2] came out at 6.1. In addition, the logD in data set [4] is 0.37. Also, the C1.6 in the data set filed under Cricetulus griseus was determined as 0.48 mM. Also, the SER in data set [6] worked out at 2. Besides, the maximal tolerated dose (MTD) in the data set on Mus musculus was determined as 450 mg/kg.
With `COC(=O)C1CCN1CC(O)Cn1ccnc1[N+](=O)[O-]` (stereo unspecified), the “Hypoxic selectivity ratio (IC50 oxic / IC50 hypoxic)” value in [1] stood at 1. In addition, the SER in data set [9] is reported as 2.1. Also, the logD in data set [4] is -0.29.
Take `CCOC(=O)C1CCC2C(C1)N2CC(O)Cn1ccnc1[N+](=O)[O-]` (stereo unspecified): the “Hypoxic selectivity ratio (IC50 oxic / IC50 hypoxic)” value in data set [1] is on record as 1.1. The SER in data set [3] was 2. In data set [4], this compound came in with a logD of 1.13. The C1.6 in the data set listed under Cricetulus griseus turned out to be 3 mM.
`O=C(O)C1CCN1CC(O)Cn1ccnc1[N+](=O)[O-]` (stereo unspecified): the “Hypoxic selectivity ratio (IC50 oxic / IC50 hypoxic)” value in data set [1] is on record as 1. Besides, the logD in data set [4] is -2.02. The SER in data set [10] is on record as 2.3.
On to `O=[N+]([O-])c1nccn1CC(O)CN1C2CCc3ccccc3C21` (stereo unspecified), for which the “Hypoxic selectivity ratio (IC50 oxic / IC50 hypoxic)” value in data set [1] turned out to be 1.2. For the same compound, the logD in data set [4] amounted to 2.15. For the same compound, in data set [11], the SER was determined as 1.2.
Consider `CC1CCCC2C1N2CC(O)Cn1ccnc1[N+](=O)[O-]` (stereo unspecified), for which, in data set [5], the SER was 2. Besides, the “Hypoxic selectivity ratio (IC50 oxic / IC50 hypoxic)” value in data set [1] came out at 1. This compound also displayed a Fold reduction in data set [2] of 2.1. Besides, the pH-dependent lipophilicity (logD) in data set [4] is 1.55. In the data set filed under Cricetulus griseus, the C1.6 came out at 0.75 mM. Besides, in the data set with Mus musculus, the MTD amounted to 500 mg/kg.
`O=[N+]([O-])c1nccn1CC(O)CN1C2C3CCC(C3)C21` (stereo unspecified): the “Hypoxic selectivity ratio (IC50 oxic / IC50 hypoxic)” value in data set [1] was determined as 1.4. Moreover, in [3], the SER turned out to be 1.6. Moreover, the log distribution coefficient (logD) in data set [4] stood at 1.6. In addition, the C1.6 in the data set listed under Cricetulus griseus was determined as 3 mM.
As to `O=[N+]([O-])c1nccn1CC(O)CN1C2CCOCC21` (stereo unspecified), the Cytotoxicity entry in the data set on V79 is given as “Unstable”. Further, the Fold reduction in data set [2] amounted to 5.7. In [4], this compound came in with a logD of 0.07. In addition, in data set [6], the SER turned out to be 1.3. The MTD with Mus musculus came to 800 mg/kg.
On to `O=[N+]([O-])c1nccn1CC(O)CNC1COCC[C@@H]1Br` (stereo partly specified), for which the “Hypoxic selectivity ratio (IC50 oxic / IC50 hypoxic)” value in [1] turned out to be 1.2. Besides, the Fold reduction in data set [2] came to 13. Moreover, in data set [3], the SER is 1.8. Moreover, in data set [4], the logD was -0.17. Moreover, the C1.6 in the data set listed under Cricetulus griseus amounted to 1.8 mM. Also, in the data set on Mus musculus, the MTD turned out to be 1500 mg/kg.
Take `O=[N+]([O-])c1nccn1CC(O)CN1C2CCCCC21` (stereo unspecified): the SER in data set [12] was 1.9. The “Hypoxic selectivity ratio (IC50 oxic / IC50 hypoxic)” value in data set [1] came to 1.6. In addition, in data set [2], the Fold reduction stood at 3.91. Moreover, in data set [4], the logD amounted to 1.07. Besides, the C1.6 in the data set listed under Cricetulus griseus turned out to be 0.35 mM. Besides, the MTD with Mus musculus was 400 mg/kg.

For the origin of these results see ChEMBL document CHEMBL1125182, “A new class of analogues of the bifunctional radiosensitizer alpha-(1-aziridinylmethyl)-2-nitro-1H-imidazole-1-ethanol (RSU 1069): the cycloalkylaziridines” (J Med Chem, 1991).
